ChEMBL document CHEMBL4765437, “Design, synthesis and biological evaluation of pyrazolo[3,4-d]pyrimidine-based protein kinase D inhibitors” (Eur J Med Chem, 2020)
pIC50: −log10 of the molar value. Active and inactive are the calls of the source. The rule behind the calls is not given here.

Assays:
[1] = tested on: LN-229; test: Antiproliferative activity against human LN-229 cells assessed as reduction in cell viability incubated for 72 hrs by IncuCyte live-cell automated imaging analysis; settings: LN-229, 72 h
[2] = tested on: CAPAN-1; test: Antiproliferative activity against human CAPAN-1 cells assessed as reduction in cell viability incubated for 72 hrs by IncuCyte live-cell automated imaging analysis; settings: CAPAN-1, 72 h
[3] = tested on: HCT-116; test: Antiproliferative activity against human HCT-116 cells assessed as reduction in cell viability incubated for 72 hrs by IncuCyte live-cell automated imaging analysis; settings: HCT-116, 72 h
[4] = tested on: NCI-H460; test: Antiproliferative activity against human NCI-H460 cells assessed as reduction in cell viability incubated for 72 hrs by IncuCyte live-cell automated imaging analysis; settings: NCI-H460, 72 h
[5] = Antiproliferative activity against human DND41 cells assessed as reduction in cell viability incubated for 72 hrs by IncuCyte live-cell automated imaging analysis; settings: DND41, 72 h
[6] = tested on: HL-60; test: Antiproliferative activity against human HL-60 cells assessed as reduction in cell viability incubated for 72 hrs by IncuCyte live-cell automated imaging analysis; settings: HL-60, 72 h
[7] = tested on: K562; test: Antiproliferative activity against human K562 cells assessed as reduction in cell viability incubated for 72 hrs by IncuCyte live-cell automated imaging analysis; settings: K562, 72 h
[8] = tested on: Z-138; test: Antiproliferative activity against human Z138 cells assessed as reduction in cell viability incubated for 72 hrs by IncuCyte live-cell automated imaging analysis; settings: Z-138, 72 h
[9] = target: T1, Serine/threonine-protein kinase D1 (Homo sapiens, UniProt Q15139); test: Inhibition of recombinant FLAG-tagged PKD1 (unknown origin) expressed in HEK293T cells using Syntide-2 as substrate measured after 15 mins by ADP-Glo assay
T1 sequence (Q15139 whole entry): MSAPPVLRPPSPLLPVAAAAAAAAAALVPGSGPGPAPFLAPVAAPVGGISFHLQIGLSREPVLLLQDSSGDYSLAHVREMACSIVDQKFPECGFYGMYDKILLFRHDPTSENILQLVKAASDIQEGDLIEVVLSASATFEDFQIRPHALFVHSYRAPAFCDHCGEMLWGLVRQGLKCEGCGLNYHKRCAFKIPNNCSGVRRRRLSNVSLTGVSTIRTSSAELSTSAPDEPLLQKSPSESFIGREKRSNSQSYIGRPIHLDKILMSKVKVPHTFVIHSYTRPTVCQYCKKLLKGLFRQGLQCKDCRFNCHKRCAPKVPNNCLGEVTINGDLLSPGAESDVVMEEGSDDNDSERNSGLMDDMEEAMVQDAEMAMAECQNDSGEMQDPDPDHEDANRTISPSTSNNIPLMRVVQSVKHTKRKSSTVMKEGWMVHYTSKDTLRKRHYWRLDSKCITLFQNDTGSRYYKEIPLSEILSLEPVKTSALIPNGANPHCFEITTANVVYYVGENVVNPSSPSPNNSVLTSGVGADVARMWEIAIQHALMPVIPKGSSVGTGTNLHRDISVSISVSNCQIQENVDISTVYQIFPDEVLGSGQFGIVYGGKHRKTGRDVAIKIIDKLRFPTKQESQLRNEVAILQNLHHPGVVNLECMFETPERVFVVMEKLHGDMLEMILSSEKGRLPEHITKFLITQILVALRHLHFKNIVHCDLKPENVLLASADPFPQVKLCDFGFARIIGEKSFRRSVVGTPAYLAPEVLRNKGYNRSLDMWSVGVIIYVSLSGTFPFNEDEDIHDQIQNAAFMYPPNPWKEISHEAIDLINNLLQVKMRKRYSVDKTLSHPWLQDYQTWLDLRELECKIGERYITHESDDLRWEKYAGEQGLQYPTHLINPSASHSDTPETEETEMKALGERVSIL

[10] = target: T2, Serine/threonine-protein kinase D2 (Homo sapiens, UniProt Q9BZL6); test: Inhibition of recombinant FLAG-tagged PKD2 (unknown origin) expressed in HEK293T cells using Syntide-2 as substrate measured after 15 mins by ADP-Glo assay
T2 sequence (Q9BZL6 whole entry): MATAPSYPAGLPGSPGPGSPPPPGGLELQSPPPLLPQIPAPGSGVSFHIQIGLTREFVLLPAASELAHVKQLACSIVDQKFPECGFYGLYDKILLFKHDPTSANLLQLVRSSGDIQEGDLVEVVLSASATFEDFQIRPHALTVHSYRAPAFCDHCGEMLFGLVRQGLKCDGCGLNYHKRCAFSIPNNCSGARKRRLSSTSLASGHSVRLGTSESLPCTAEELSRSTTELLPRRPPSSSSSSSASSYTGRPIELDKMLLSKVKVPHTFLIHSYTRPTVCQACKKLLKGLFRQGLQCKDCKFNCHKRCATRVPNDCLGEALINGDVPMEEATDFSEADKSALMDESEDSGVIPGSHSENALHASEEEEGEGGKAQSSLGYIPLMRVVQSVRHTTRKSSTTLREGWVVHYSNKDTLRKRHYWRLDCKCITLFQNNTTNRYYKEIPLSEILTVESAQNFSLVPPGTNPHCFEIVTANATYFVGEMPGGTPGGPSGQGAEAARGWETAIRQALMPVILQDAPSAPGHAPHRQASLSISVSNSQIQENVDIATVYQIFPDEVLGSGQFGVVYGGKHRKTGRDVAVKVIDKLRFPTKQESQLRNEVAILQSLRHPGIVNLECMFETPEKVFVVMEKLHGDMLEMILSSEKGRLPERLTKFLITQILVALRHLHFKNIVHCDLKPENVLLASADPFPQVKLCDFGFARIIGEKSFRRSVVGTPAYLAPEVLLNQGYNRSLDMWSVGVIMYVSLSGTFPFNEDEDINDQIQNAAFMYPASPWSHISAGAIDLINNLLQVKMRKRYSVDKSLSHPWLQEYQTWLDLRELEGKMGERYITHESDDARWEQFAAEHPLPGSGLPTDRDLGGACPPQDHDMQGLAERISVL

[11] = target: T3, Serine/threonine-protein kinase D3 (Homo sapiens, UniProt O94806); test: Inhibition of recombinant FLAG-tagged PKD3 (unknown origin) expressed in HEK293T cells using Syntide-2 as substrate measured after 15 mins by ADP-Glo assay
T3 sequence (O94806 whole entry): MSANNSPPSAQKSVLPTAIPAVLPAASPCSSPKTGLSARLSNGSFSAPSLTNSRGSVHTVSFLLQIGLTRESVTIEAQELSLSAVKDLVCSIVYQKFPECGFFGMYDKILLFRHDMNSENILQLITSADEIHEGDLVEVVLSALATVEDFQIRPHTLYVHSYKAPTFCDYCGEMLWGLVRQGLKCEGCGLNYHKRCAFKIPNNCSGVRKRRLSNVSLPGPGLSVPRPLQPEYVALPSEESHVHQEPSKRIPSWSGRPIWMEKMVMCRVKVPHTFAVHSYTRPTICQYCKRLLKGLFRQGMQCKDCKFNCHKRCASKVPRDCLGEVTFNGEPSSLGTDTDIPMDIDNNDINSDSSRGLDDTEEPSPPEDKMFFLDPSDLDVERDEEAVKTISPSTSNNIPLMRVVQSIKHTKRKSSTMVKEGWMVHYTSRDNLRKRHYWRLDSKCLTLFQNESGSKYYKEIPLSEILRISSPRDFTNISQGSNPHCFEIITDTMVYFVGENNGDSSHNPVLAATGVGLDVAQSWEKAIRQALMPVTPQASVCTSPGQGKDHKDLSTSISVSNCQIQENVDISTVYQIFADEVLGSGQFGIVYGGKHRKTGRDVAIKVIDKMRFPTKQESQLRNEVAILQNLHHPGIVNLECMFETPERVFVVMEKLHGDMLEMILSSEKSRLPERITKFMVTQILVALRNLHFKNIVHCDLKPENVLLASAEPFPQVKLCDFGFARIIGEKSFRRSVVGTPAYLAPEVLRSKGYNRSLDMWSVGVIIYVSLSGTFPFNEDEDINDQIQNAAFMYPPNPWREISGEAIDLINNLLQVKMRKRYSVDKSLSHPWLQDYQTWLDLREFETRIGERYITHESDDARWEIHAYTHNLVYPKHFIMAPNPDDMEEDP

[12] = tested on: PANC-1; test: Antiproliferative activity against human PANC-1 cells assessed as reduction in cell proliferation at 5 uM measured after 48 to 144 hrs by MTT assay; format: functional, cell-based; settings: time 48-144 hrs
Method in brief: (§1)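 PANC-1 cells at 2000 cells/well, attached 4 h, then given compound at 5 µM or 0.25% DMSO vehicle. Grown 0, 48, 96 or 144 h, then MTT at 0.5 mg/mL final for 3 h, lysis in DMSO, absorbance at 550 nm. Four experiments (n=4), mean and SEM; two-way ANOVA with Dunnett's test against DMSO.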

[13] = target: Calcium/calmodulin-dependent protein kinase type II subunit alpha (Homo sapiens) (UniProt Q9UQM7); test: Inhibition of recombinant human full-length N-terminal GST-fused CaMK2alpha (1 to 478 residues) expressed in baculovirus expression system at 1 to 10 uM using Syntide-2 peptide as substrate measured after 10 mins by [gamma-32P]ATP by scintillation counting method; settings: dose 1-10 µM
Method in brief: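 Radiometric kinase assay in 40 µL: 50 mM Tris-HCl pH 7.4, 10 mM MgCl2, 2 mM CaCl2, calmodulin, 50 ng CAMKIIα, 2 µg Syntide-2 substrate, 25 µM ATP plus 2 µCi [γ-32P]ATP, with compounds at the indicated concentrations.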

[14] = target: Protein kinase C delta type (Homo sapiens) (UniProt Q05655); test: Inhibition of recombinant human full-length N-terminal GST-fused PKCdelta (1 to 676 residues) expressed in baculovirus expression system at 1 to 10 uM using MARCKS peptide as substrate measured after 10 mins by [gamma-32P]ATP by scintillation counting method; settings: dose 1-10 µM
Method in brief: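 Radiometric PKCδ assay: 50 mM Tris-HCl pH 7.4, 10 mM MgCl2, 4 µL phosphatidylserine/PDBu vesicle stock (dried lipids resuspended in 50 mM Tris pH 7.4 and sonicated), 50 ng PKCδ, 5 µg MARCKS peptide substrate, 25 µM ATP plus 2 µCi [γ-32P]ATP.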

[15] = tested on: PANC-1; test: Antiproliferative activity against human PANC-1 cells assessed as reduction in cell proliferation at 5 uM measured after 96 to 144 hrs by MTT assay; format: functional, cell-based; settings: time 96-144 hrs; method in brief: as §1

Sequence of Calcium/calmodulin-dependent protein kinase type II subunit alpha (Homo sapiens) (Q9UQM7 whole entry, the tested form may be a part): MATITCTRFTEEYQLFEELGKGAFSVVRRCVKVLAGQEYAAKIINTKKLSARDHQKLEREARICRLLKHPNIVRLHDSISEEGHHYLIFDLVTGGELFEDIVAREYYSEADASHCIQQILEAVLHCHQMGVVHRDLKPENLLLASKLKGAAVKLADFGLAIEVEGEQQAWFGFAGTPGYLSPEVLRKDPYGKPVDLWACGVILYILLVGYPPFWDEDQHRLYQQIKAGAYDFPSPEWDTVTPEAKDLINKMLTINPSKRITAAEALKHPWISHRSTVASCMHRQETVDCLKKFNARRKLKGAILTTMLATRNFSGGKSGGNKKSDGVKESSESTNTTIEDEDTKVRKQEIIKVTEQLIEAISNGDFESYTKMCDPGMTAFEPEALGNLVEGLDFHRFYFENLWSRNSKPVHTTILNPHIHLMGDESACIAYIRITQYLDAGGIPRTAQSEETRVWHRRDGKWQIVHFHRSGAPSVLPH
Sequence of Protein kinase C delta type (Homo sapiens) (Q05655 whole entry, looked up, the tested form may be a part): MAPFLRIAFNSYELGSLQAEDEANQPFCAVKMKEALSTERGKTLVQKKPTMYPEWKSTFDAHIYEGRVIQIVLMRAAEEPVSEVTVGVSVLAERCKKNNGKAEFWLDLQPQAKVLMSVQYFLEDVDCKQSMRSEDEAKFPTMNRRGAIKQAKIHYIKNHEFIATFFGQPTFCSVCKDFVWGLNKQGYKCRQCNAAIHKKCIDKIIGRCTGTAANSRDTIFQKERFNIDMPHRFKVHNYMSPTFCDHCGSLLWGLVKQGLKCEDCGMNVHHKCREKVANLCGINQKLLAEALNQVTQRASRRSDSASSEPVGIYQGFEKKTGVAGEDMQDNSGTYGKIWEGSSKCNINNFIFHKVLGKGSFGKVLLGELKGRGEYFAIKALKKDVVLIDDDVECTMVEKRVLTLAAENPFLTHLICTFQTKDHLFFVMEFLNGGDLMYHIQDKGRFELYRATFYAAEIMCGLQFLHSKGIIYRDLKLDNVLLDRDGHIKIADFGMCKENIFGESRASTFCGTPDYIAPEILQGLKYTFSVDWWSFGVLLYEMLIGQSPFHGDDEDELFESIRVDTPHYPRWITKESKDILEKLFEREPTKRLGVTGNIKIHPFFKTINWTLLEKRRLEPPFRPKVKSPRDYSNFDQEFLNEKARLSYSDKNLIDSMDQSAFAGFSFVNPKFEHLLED

SMILES | pIC50 [3] | pIC50 [4] | pIC50 [6] | pIC50 [7] | pIC50 [9] | pIC50 [10] | pIC50 [11] | inhibition [13] | inhibition [14] | pIC50 [1] | pIC50 [2] | pIC50 [5] | pIC50 [8] | Activity [12] | Activity [15]
Nc1ncnc2c1c(-c1c[nH]c3ccccc13)nn2CC1CCNCC1 | < 4.00 | < 4.02 | 4.75 | < 4.00 |  |  |  |  |  | 4.09 | 4.39 | 4.37 | 4.45 | inactive | 
CC[C@@H](N)CNc1ccnc(-c2cc(-c3cnn(C)c3)ccc2O)n1 | 5.77 | 5.72 | 6.00 | 5.66 | 7.80 | 8.05 |  |  |  | 6.22 | 5.74 | 6.00 | 6.15 |  | 
CCOc1ccc2cc(-c3nn(CC4CCN(C)CC4)c4ncnc(N)c34)ccc2n1 | < 4.26 | < 4.00 | < 4.00 | < 4.00 |  |  |  |  |  | 4.34 | < 4.00 | 4.45 | 4.52 |  | 

Continued, in another order:

pIC50 [3] | pIC50 [4] | pIC50 [6] | pIC50 [7] | pIC50 [9] | pIC50 [10] | pIC50 [11] | inhibition [13] | inhibition [14] | SMILES | pIC50 [1] | pIC50 [2] | pIC50 [5] | pIC50 [8] | Activity [12] | Activity [15]
4.20 | 4.13 | < 4.59 | < 4.47 |  |  |  |  |  | Cn1cc(-c2nn(C(C)(C)C)c3ncnc(N)c23)c2ccccc21 | < 4.11 | 4.67 | < 4.38 | < 4.42 |  | 
4.87 | 4.85 | 4.56 | 4.92 |  |  |  |  |  | CC(C)(CO)Cn1nc(-c2c[nH]c3ccccc23)c2c(N)ncnc21 | 4.28 | 5.33 | 4.88 | 4.71 |  | 
< 4.00 | < 4.00 | 4.62 | < 4.44 | 5.99 | 6.10 | 6.21 |  |  | CC(C)(C)n1nc(Cc2cccc3ccccc23)c2c(N)ncnc21 | < 4.00 | 4.64 | < 4.58 | < 4.63 |  | 
5.60 | 5.40 | 5.11 | 5.43 | 6.97 | 7.03 | 6.97 | inactive | inactive | CC(C)(C)n1nc(-c2c[nH]c3ccccc23)c2c(N)ncnc21 | 4.41 | 5.80 | 5.01 | 5.01 |  | Active
